As usually defined, the Km is the concentration of substrate that gives half-maximal velocity. As usually defined, the Vmax is the rate approached at saturating substrate.

Calls of active or inactive are those of the source. No cut-off for these calls is given here.

The source of these data is ChEMBL document CHEMBL1817661, “Combining carbochips and mass spectrometry to study the donor specificity for the Neisseria meningitidis β1,3-N-acetylglucosaminyltransferase LgtA” (Bioorg Med Chem Lett, 2011).

The target of series [1] is T1, Beta 1,3 N-acetylglucosaminyltransferase (Neisseria meningitidis) (UniProt Q8KHG4).
T1 sequence (whole entry): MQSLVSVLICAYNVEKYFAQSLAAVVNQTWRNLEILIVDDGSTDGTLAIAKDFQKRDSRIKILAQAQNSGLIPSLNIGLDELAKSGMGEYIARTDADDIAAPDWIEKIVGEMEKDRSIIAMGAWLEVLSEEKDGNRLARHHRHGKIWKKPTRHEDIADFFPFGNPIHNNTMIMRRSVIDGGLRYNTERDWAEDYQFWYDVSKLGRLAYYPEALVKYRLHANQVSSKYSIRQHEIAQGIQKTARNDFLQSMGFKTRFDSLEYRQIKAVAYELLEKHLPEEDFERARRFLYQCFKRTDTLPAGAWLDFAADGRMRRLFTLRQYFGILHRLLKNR
The series can be described thus: Activity of Neisseria meningitidis beta1,3-N-acetylglucosaminyltransferase LgtA assessed as enzyme catalyzed glycosylation using self-assembled monolayers having lactoside as acceptor at 2 mM after 5 to 120 mins by SAMDI MS assay. An outline of the steps:
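Gold islands (2 mm) carry a monolayer of lactose (10% density) with tri(ethylene glycol) groups. Each donor analog (2 mM) is mixed with LgtA in assay buffer, applied to an island, and incubated in a humidified chamber at 30 °C. Times were 5, 10, 15, 20, 30, 40, 60 and 120 min. Arrays were rinsed with water and ethanol, matrix was applied, and relative glycosylation product was read by SAMDI MS.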

The target of series [2] is T1, Beta 1,3 N-acetylglucosaminyltransferase (Neisseria meningitidis). The series can be described thus: Ratio of Vmax to Km for Neisseria meningitidis beta1,3-N-acetylglucosaminyltransferase LgtA assessed as enzyme catalyzed glycosylation using lactose as substrate after 2 to 30 mins by SAMDI analysis. An outline of the steps: (§1)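 Solution-phase reactions: LgtA with lactose azide acceptor (10 mM) and UDP-sugar donor at five concentrations (1–10 mM), 30 °C. Sets stopped at 12 time points. Aliquots mixed with copper bromide and DIPEA and immobilized on monolayer islands (20 min). Yield comes from product/substrate SAMDI peak intensities. Initial velocities are slopes of linear fits of yield vs time. Apparent Km and Vmax are taken from a reciprocal plot.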

Substrate in series [3]: CC(=O)N[C@H]1[C@@H](OP(=O)(O)OP(=O)(O)OC[C@H]2O[C@@H](n3ccc(=O)[nH]c3=O)[C@H](O)[C@@H]2O)O[C@H](C)[C@@H](O)[C@@H]1O
The series is described as follows: (§2) Activity of Neisseria meningitidis beta1,3-N-acetylglucosaminyltransferase LgtA assessed as enzyme catalyzed glycosylation using lactose as substrate after 2 to 30 mins by SAMDI analysis. Put shortly:
as §1

Substrate in series [4]: CC(=O)N[C@H]1[C@@H](OP(=O)(O)OP(=O)(O)OC[C@H]2O[C@@H](n3ccc(=O)[nH]c3=O)[C@H](O)[C@@H]2O)O[C@H](CO)C[C@@H]1O
The series is described as §2. An outline of the steps: as §1

Substrate in series [5]: CCC(=O)N[C@H]1[C@@H](OP(=O)(O)OP(=O)(O)OC[C@H]2O[C@@H](n3ccc(=O)[nH]c3=O)[C@H](O)[C@@H]2O)O[C@H](CO)[C@@H](O)[C@@H]1O
The series is described as §2. Put shortly: as §1

Substrate in series [6]: CC(=O)N[C@H]1[C@@H](OP(=O)(O)OP(=O)(O)OC[C@H]2O[C@@H](n3ccc(=O)[nH]c3=O)[C@H](O)[C@@H]2O)O[C@H](C)[C@H](O)[C@@H]1O
Described as §2. An outline of the steps: as §1

As to `[N-]=[N+]=NCC(=O)N[C@H]1[C@@H](OP(=O)(O)OP(=O)(O)OC[C@H]2O[C@@H](n3ccc(=O)[nH]c3=O)[C@H](O)[C@@H]2O)O[C@H](CO)[C@@H](O)[C@@H]1O`, the result in series [1] was inactive.

On to `CCC(=O)N[C@H]1[C@@H](OP(=O)(O)OP(=O)(O)OC[C@H]2O[C@@H](n3ccc(=O)[nH]c3=O)[C@H](O)[C@@H]2O)O[C@H](CO)[C@@H](O)[C@@H]1O`, for which the Vmax/Km in series [2] came out at 0.005 min⁻¹.

`CC(=O)N[C@H]1[C@@H](OP(=O)(O)OP(=O)(O)OC[C@H]2O[C@@H](n3ccc(=O)[nH]c3=O)[C@H](O)[C@@H]2O)O[C@H](C)[C@H](O)[C@@H]1O`: the Vmax/Km in series [2] was found to be 0.038 min⁻¹.

`CC(=O)N[C@H]1[C@@H](OP(=O)(O)OP(=O)(O)OC[C@H]2O[C@@H](n3ccc(=O)[nH]c3=O)[C@H](O)[C@@H]2O)O[C@H](C)[C@@H](O)[C@@H]1O`: the outcome in series [1] was Active. In addition, in series [2], the Vmax/Km is 0.259 min⁻¹.

Regarding `CC(=O)N[C@@H]1[C@H](OP(=O)(O)OP(=O)(O)OC[C@H]2O[C@@H](n3ccc(=O)[nH]c3=O)[C@H](O)[C@@H]2O)O[C@@H](CO)[C@H](O)[C@H]1O` (stereo in doubt; 1), the Vmax/Km in series [2] is 1.15 min⁻¹.

On to `CC(=O)N[C@H]1[C@@H](OP(=O)(O)OP(=O)(O)OC[C@H]2O[C@@H](n3ccc(=O)[nH]c3=O)[C@H](O)[C@@H]2O)O[C@H](CO)C[C@@H]1O`, for which, in series [2], the Vmax/Km came out at 0.029 min⁻¹.

For `CC(=O)N[C@@H]1[C@H](OP(=O)(O)OP(=O)(O)OC[C@H]2O[C@@H](n3ccc(=O)[nH]c3=O)[C@H](O)[C@@H]2O)O[C@@H](CO)[C@H](O)[C@H]1O` (stereo in doubt; 8), the Vmax/Km in series [2] came to 0.065 min⁻¹.

B1: Beta 1,3 N-acetylglucosaminyltransferase (Neisseria meningitidis), Q8KHG4 (protein)
chain: MQSLVSVLICAYNVEKYFAQSLAAVVNQTWRNLEILIVDDGSTDGTLAIAKDFQKRDSRIKILAQAQNSGLIPSLNIGLDELAKSGMGEYIARTDADDIAAPDWIEKIVGEMEKDRSIIAMGAWLEVLSEEKDGNRLARHHRHGKIWKKPTRHEDIADFFPFGNPIHNNTMIMRRSVIDGGLRYNTERDWAEDYQFWYDVSKLGRLAYYPEALVKYRLHANQVSSKYSIRQHEIAQGIQKTARNDFLQSMGFKTRFDSLEYRQIKAVAYELLEKHLPEEDFERARRFLYQCFKRTDTLPAGAWLDFAADGRMRRLFTLRQYFGILHRLLKNR
Take B1: the Michaelis-Menten constant (Km) in series [3] stood at 1.32 mM; in series [4], 3.28 mM; in series [5], 21.1 mM; in series [6], 3.05 mM. Besides, the Vmax in series [3] stood at 0.343 mM/min; in series [4] it was 0.097 mM/min; in series [5] it was 0.11 mM/min; in series [6], 0.115 mM/min.
